APP 5'UTR act: APP 5'UTR luciferase reporter activation | SH-SY5Y APP 5'UTR luciferase reporter, luminescence; zero percent = DMSO vehicle wells | activation, % at 2 µM | 190,000 tested, 1% active;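 active = activation above a set limit, based on mean plus 3 SD of controls, cut at about 140% in these data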
STAT1 blocker: STAT1 signaling inhibition; AID 920; 200,000 tested, 0.35% active; NIH 3T3 STAT1-luciferase reporter, IFN-gamma, luminescence; inhibition, % at 5.5 µM;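 active = inhibition above a set limit, the mean inhibition across all tested compounds plus 3 SD, cut at about 34% in these data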;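 note: 0% = IFN-gamma with DMSO and 100% = IFN-gamma with 300 µM nifuroxazide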
STAT3 activator: activators of IL-6 induced STAT3 signaling; U3A cells, IL-6 STAT3-luciferase reporter, luminescence; 100% = signal with IL-6 EC80 alone; 190,000 tested, 0.91% active; activation (% of control), % at 5.6 µM;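 active = activation above the screen-wide mean of compound activation plus 3 SD, cut at about 130% in these data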;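 note: 0% = background luminescence of wells with medium and substrate only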
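Material: STAT3-luciferase reporter U3A cells. Controls: IL-6-treated wells, 100% activation. Read-out: % activation versus median of IL-6-stimulated wells. Probe or stimulus: IL-6 stimulus at 33 ng/mL final. Timing: compound 1 h, then IL-6 6 h at 37 °C. Signal: reporter luminescence signal.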
STAT1 activator: activators of IFN-gamma induced STAT1 signaling; NIH 3T3 STAT1-luciferase reporter, luminescence; 100% = IFN-gamma alone, no compound; activation (% of control), % at 5.5 µM; 200,000 tested, 2.6% active; AID 932;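 active = activation above the screen-wide mean activation plus 3 SD, cut at about 130% in these data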;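 note: raw ratio to IFN-gamma control signal so 100% means no change and 0% no light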
NF-kB neuron act: compounds increasing NF-kB expression in human neuronal cells | NF-kB reporter expression; stronger effect = higher value | fold change at 12.5 µM | 190,000 tested, 1.6% active; in the data active = fold change above about 3.3
STAT3 inh-1: inhibitors of IL-6 induced STAT3 signaling | AID 862 | U3A cells, IL-6 STAT3-luciferase reporter, luminescence; host cell line lacks STAT1 | 190,000 tested, 0.89% active | inhibition, % at 5.5 µM;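 active = inhibition above the mean inhibition across all screened compounds plus 3 SD, cut at about 44% in these data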;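 note: 0% = DMSO only wells and 100% = 100 µM nifuroxazide control wells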
STAT3 inh-2: confirmation of STAT3 signaling inhibitors; 1,200 tested, 45% active; AID 1265; shares compounds with STAT3 inh-1; inhibition, % at 5.7 µM; U3A cells, IL-6 STAT3 luciferase reporter, luminescence; cell line lacks STAT1;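 active = inhibition above the hit cutoff computed for the primary STAT3 screen, cut at about 44% in these data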;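 note: 0% = IL-6 plus DMSO and 100% = IL-6 plus nifuroxazide control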
NFkB inh 2: counter-screen for STAT3 inhibitors: NF-kappaB inhibition. shares compounds with STAT3 inh-1. HEK293T NF-kB luciferase reporter, TNF-alpha induced. inhibition, % at 5.7 µM. 1,200 tested, 36% active;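 active = inhibition above the mean of solvent-only control wells plus 3 SD, cutoff set per campaign, cut at about 13% in these data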;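 note: 0% = TNF-alpha with DMSO and 100% = TNF-alpha with MG high control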
STAT1 inh STAT3c: STAT1 inhibition in STAT3 inhibitor counter-screen. shares compounds with STAT3 inh-1. NIH 3T3 STAT1-luciferase reporter, IFN-gamma induced, luminescence. inhibition, % at 5.7 µM. 1,200 tested, 27% active. AID 1317;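 active = inhibition above the mean plus 3 SD of solvent-only control wells, limit set per screening run, cut at about 16% in these data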;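 note: 0% = DMSO with IFN-gamma and 100% = nifuroxazide control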
Starred values were filed as active, the others as inactive; x = no result given. This is a sample that favours compounds with a hit; in the whole collection about 4.9% have one here.

SMILES	APP 5'UTR act	STAT1 blocker	STAT3 activator	STAT1 activator	NF-kB neuron act	STAT3 inh-1	STAT3 inh-2	NFkB inh 2	STAT1 inh STAT3c
CCC(=O)c1ccc(OCC(O)Cn2c(C)nc3ccccc32)cc1 (centres undefined)	7.8	30.4	47.9	73.6	0.57	63.6*	53.1*	14.5*	19.9*
Cc1cc2nc(/N=C(\N)NC(=O)N3c4ccccc4Sc4ccccc43)nc(C)c2cc1C	6.7	-5.8	92.5	105.1	0.87	6.7	x	x	x
Oc1cccc(-c2nc3ccccc3s2)c1	116.1	-3.4	41.6	103.1	9.04*	73.6*	36.8	13.4*	-11.6
Cc1sc2ncnc(NCCc3ccc(S(N)(=O)=O)cc3)c2c1C	-8.1	30.4	38.9	72.1	0.82	73.5*	79.7*	28.9*	29.7*
CCN(CC)C(=O)c1sc(NC(=O)c2ccoc2C)c(C(=O)OC)c1C	-1.4	-11.0	96.8	108.4	1.1	8.2	x	x	x
CC1CCN(C(=O)c2ccc(COc3ccccc3Cl)o2)CC1	3.5	-3.3	104.2	103.0	1.15	0.1	x	x	x
COC(=O)c1c(C)[nH]c(C(=O)/C=C/c2cccc(Cl)c2)c1C	74.1	-8.7	95.9	107.8	1.62	7.1	x	x	x
COc1cc(C(C(=O)NCc2ccccc2)N(Cc2ccco2)C(=O)c2cnccn2)cc(OC)c1OC (centres undefined)	-13.8	5.6	99.8	94.6	0.89	6.0	x	x	x
Cn1c(=O)n(C)c2cc([N+](=O)[O-])c(N3CCN(C(=O)c4ccccc4Cl)CC3)cc21	8.6	17.8	52.5	84.1	0.51	63.0*	39.5	9.3	11.3
CC(Nc1cccc2ccccc12)C(=O)N/N=C/c1ccc([N+](=O)[O-])cc1 (centres undefined)	5.6	7.8	112.8	93.0	0.85	-10.9	x	x	x
Cc1cc(NC(=O)Cc2ccccc2)c2ccccc2n1	6.2	32.3	40.0	69.9	1.04	71.7*	69.1*	22.2*	25.0*
CSc1nc(Oc2ccc(C)cc2)cc(C(F)(F)F)n1	18.2	-7.2	107.6	106.5	1.06	2.7	x	x	x
O=C(Nc1ccccn1)c1sc2cccc(F)c2c1Cl	179.2*	15.2	71.6	84.4	5.67*	35.4	x	x	x
CC(=O)NNc1nc(-c2ccccc2)cs1	4.6	-5.2	107.4	102.7	1.26	-1.8	x	x	x
CC(=O)N1CCc2cc(C(=O)CN3CCN(c4cccc(Cl)c4)CC3)ccc21	5.4	4.8	68.2	95.7	0.78	45.1*	17.4	-7.6	-14.1
Cc1ccc(N=C2NC(=O)/C(=C\c3ccsc3)S2)c(C)c1	-18.0	-6.5	104.4	106.3	4.42*	-7.0	x	x	x
CC(=O)Nc1ccc(Nc2cc(C)nc3c(-c4ccccc4)cnn23)cc1	164.6*	-56.1	55.5	150.2*	0.76	55.2*	-1.9	-57.1	-150.5
CCCCCNC(=O)N[C@H](C(=O)O)C(C)C	4.2	4.0	100.6	96.4	1.24	3.1	x	x	x
COc1ccc(NC(=O)C2CCCO2)cc1 (centres undefined)	5.2	5.9	99.0	94.5	1.18	5.4	x	x	x
O=C(CC(=O)Nc1ccccn1)Nc1ccccn1	-0.4	-0.4	102.4	100.3	1.65	-2.1	x	x	x
COc1ccc(OC)c(C(=O)COC(=O)c2cccnc2Cl)c1	8.1	18.4	85.2	82.6	1.43	21.4	x	x	x
Cc1nn(C)c(C)c1NC(=O)CCl	11.3	-11.7	101.6	111.5	1.14	0.5	x	x	x
Cc1ccc(S(=O)(=O)/N=C(/c2ccccc2)N2CCOCC2)c(C)c1	6.6	0.0	101.9	97.0	0.95	2.5	x	x	x
COC(=O)c1ccc(NC(=O)c2ccc(CN3CCOCC3)cc2)cc1	-4.2	0.5	58.2	99.5	1.1	54.1*	39.5	1.1	-5.4
O=C(Nc1ccc2c(c1)OCO2)N1CCN(Cc2ccco2)CC1	100.8	6.8	67.3	93.0	2.12	44.7*	9.1	-11.1	-2.1
SMILES	APP 5'UTR act	STAT1 blocker	STAT3 activator	STAT1 activator	NF-kB neuron act	STAT3 inh-1	STAT3 inh-2	NFkB inh 2	STAT1 inh STAT3c
COc1cccc(/C=N/Nc2nccnc2Cl)c1O	-51.0	-3.7	34.0	102.0	6.15*	82.9*	20.7	24.2*	-7.8
Cc1ccc2[nH]c3c(N4CCN(Cc5ccc6c(c5)OCO6)CC4)ncnc3c2c1	17.8	30.9	59.0	71.9	0.39	54.2*	32.7	14.8*	17.4*
CCn1c(-c2ccc(N(C)C)cc2)nc2ccccc21	95.6	-8.3	64.0	107.5	2.93	44.5*	15.7	-34.8	-35.5
CCCOc1ccc(-c2csc(N)n2)cc1[N+](=O)[O-]	67.2	-41.8	115.2	138.0*	2.28	-23.6	x	x	x
C/C(=N/NC(=O)c1cc(C2CC2)[nH]n1)c1cccs1	119.7	25.5	36.0	76.4	3.07	76.3*	51.8*	19.1*	-7.8
Cc1cc(Nc2ccccc2)n(CCO)n1	12.5	6.3	99.6	94.1	1.17	2.1	x	x	x
Cc1noc(C)c1N=Nc1ccccc1C(=O)O	16.7	-1.2	103.4	101.5	0.91	2.3	x	x	x
Cc1ccc(S(=O)(=O)N2CCC(NC(=O)c3ccccc3)CC2)cc1	-7.5	-7.0	98.3	104.5	1.26	9.0	x	x	x
CN(C)c1ccc(-c2nnc(-c3cccs3)o2)cc1	163.3*	25.0	56.2	75.5	7.23*	54.9*	10.9	-27.8	-136.5
C=CCSc1nc2sc3c(c2c(=O)[nH]1)CCC3	-7.1	-5.5	88.5	103.1	1.16	20.7	x	x	x
O=C(COc1ccc(Cl)cc1)Nc1ncc([N+](=O)[O-])s1	116.1	31.3	62.5	69.8	2.11	47.7*	8.0	-8.8	-42.4
O=C(N/N=C/c1cccs1)c1cncc(Br)c1	6.0	-5.3	95.2	104.6	1.42	9.8	x	x	x
CCN(CC)c1ccc(Nc2nc(N3CCOCC3)c3ccccc3n2)cc1	-20.5	20.2	60.6	81.4	0.84	49.2*	40.8	8.9	15.0
CCOc1cc(S(=O)(=O)NCc2cccs2)ccc1Cl	-1.8	3.8	97.8	96.5	1.19	6.9	x	x	x
CC(C)(c1ccccc1)c1ccc(OCCn2cnc3ccccc3c2=O)cc1	-13.8	-6.5	94.0	106.0	1.03	12.6	x	x	x
COc1ccc(/C=C/CN2CCN(Cc3ccc(F)cc3)C(CCO)C2)cc1 (centres undefined)	-13.7	-5.4	100.5	103.5	1.13	3.9	x	x	x
Cc1ccc(-c2nc3ccccc3c(C(=O)NCc3cccs3)c2C)cc1	-9.3	14.4	143.1*	86.7	0.61	-54.5	x	x	x
O=C(C1CCN(S(=O)(=O)c2cccc3cccnc23)CC1)N1CCN(c2ccc(Cl)cc2)CC1	-14.9	25.9	65.0	76.7	0.65	47.0*	30.0	14.3*	24.2*

Source: PubChem
